Data reported in paper PMC7548052 (Molecular Diversity, 2020).
Where a name gives a salt, the structure may show the parent alone.

How the values were obtained:
Format in all cases: cell-based
Capan-1 = experiment: Anticancer screening, MTS cell proliferation assay, 72 h; details: Homo sapiens
Outline: (§1)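 Human solid-tumour lines were grown as monolayers in supplier-recommended media at 37 °C, 5% CO2. LN-229 was seeded at 375 and Capan-1 at 250 cells/well and incubated overnight. Cells were then exposed for 72 h to seven concentrations (100 to 6.4 × 10−3 µM). MTS reagent was added and absorbance read at 490 nm. Two independent experiments were run, each point at least in triplicate.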

DND-41 = experiment: Anticancer screening, MTS cell proliferation assay, 72 h; details: Homo sapiens
Outline: (§2)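 HL-60, K-562, Z-138 and DND-41 suspension cells were seeded at 2500–6000 cells/well directly into wells already containing test compound at seven concentrations (100 to 6.4 × 10−3 µM). After 72 h, MTS reagent was added and absorbance read at 490 nm. GI50 is the concentration giving 50% growth inhibition. Two independent experiments were run, each point at least in triplicate.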

HCT 116 = experiment: Anticancer screening, MTT assay, 72 h; details: Homo sapiens
Outline: (§3)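 Monolayer cultures were kept at 37 °C, 5% CO2 and plated on day 0 at 3 × 10^4 cells/mL (HCT 116, H460) or 5 × 10^4 cells/mL (MCF-7). Test agents were added in ten-fold dilutions (10−8 to 10−4 M) and incubated 72 h. Growth was read by MTT at 570 nm. GI50 is the concentration giving 50% inhibition. Two independent experiments were run, points at least in triplicate.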

H460 = experiment: Anticancer screening, MTT assay, 72 h; details: Homo sapiens
Outline: as §3

MCF-7 = experiment: Anticancer screening, MTT assay, 72 h; details: Homo sapiens, MCF7, 72 h
Outline: as §3

HL-60 = experiment: Anticancer screening, MTS cell proliferation assay, 72 h; details: Homo sapiens
Outline: as §2

LN-229 = experiment: Anticancer screening, MTS cell proliferation assay, 72 h; details: Homo sapiens
Outline: as §1

K-562 = experiment: Anticancer screening, MTS cell proliferation assay, 72 h; details: Homo sapiens
Outline: as §2

Z-138 = experiment: as above; details: Homo sapiens
Outline: as §2

SMILES | GI50 (Capan-1; CAPAN-1, 72 h) [µM] | GI50 (DND-41; DND41, 72 h) [µM] | GI50 (HCT 116; HCT-116, 72 h) [µM] | GI50 (H460; NCI-H460, 72 h) [µM] | GI50 (MCF-7) [µM] | GI50 (HL-60; HL-60, 72 h) [µM] | GI50 (LN-229; LN-229, 72 h) [µM] | GI50 (K-562; K562, 72 h) [µM] | GI50 (Z-138; Z-138, 72 h) [µM] | GI50 (Capan-1; CAPAN-1) [µM] | GI50 (DND-41; DND41) [µM] | GI50 (HCT 116; HCT-116) [µM] | GI50 (H460; NCI-H460) [µM] | GI50 (HL-60; HL-60) [µM] | GI50 (LN-229; LN-229) [µM] | GI50 (K-562; K562) [µM] | GI50 (Z-138; Z-138) [µM]
CCN(CC)CCCC(C)Nc1ccnc2cc(Cl)ccc12 (stereo not shown) [CQ, chloroquine diphosphate, reference compound] | 14.9 ± 1.5 | 53.7 ± 6.9 | 16 ± 3 | 13 ± 0.8 | 6 ± 1.8 | 13 ± 0.2 | 22 ± 2.8 | 45 ± 0.7 | 13.6 ± 0.6 |  |  |  |  |  |  |  | 
C=C(CC(=O)OC)C(=O)Nc1ccc(F)cc1 [Compound 2, Methyl 3-[(4-fluorophenyl)carbamoyl]but-3-enoate] | 2.8 ± 0.6 | 15.7 | 4 ± 1 | 15 ± 1 | 2 ± 0.1 | 9.3 ± 0.5 | 8 ± 0.6 | 15.9 ± 1 | 8.4 ± 0.5 |  |  |  |  |  |  |  | 
C=C(CC(=O)OC)C(=O)NCc1cccnc1 [Compound 8, Methyl 3-{[(pyridin-3-yl)methyl]carbamoyl}but-3-enoate] | 9.1 ± 0.7 | 16.3 ± 0.1 | 3 ± 1 | 16 ± 2 | 6 ± 1 | 11 ± 0.3 | 8.4 ± 0.1 | 53.3 ± 2.7 | 10.2 ± 0.3 |  |  |  |  |  |  |  | 
C=C(CC(=O)OC)C(=O)NCCc1cccnc1 [Compound 9, Methyl 3-{[2-(pyridin-3-yl)ethyl]carbamoyl}but-3-enoate] | 5.9 ± 0.2 | 18.5 ± 2.4 | 4 ± 1 | 15 ± 1 | 2 ± 1 | 9.6 ± 0.6 | 6.2 ± 0.8 | 34.5 ± 8.7 | 5.6 ± 1.6 |  |  |  |  |  |  |  | 
C=C(CC(=O)OC)C(=O)NCCc1c[nH]c2ccc(OC)cc12 [Compound 10, Methyl 3-{[2-(5-methoxy-1H-indol-3-yl)ethyl]carbamoyl}but-3-enoate] | 2.4 ± 0.9 | 18.9 ± 4.2 | 3 ± 1 | 11 ± 1 | 2 ± 1.2 | 4.9 ± 0.8 | 6.5 ± 1.2 | 16.5 ± 1 | 2.6 ± 0.3 |  |  |  |  |  |  |  | 
C=C(CC(=O)OC)C(=O)NCCCC(C)Nc1cc(OC)cc2cccnc12 (stereo not shown) [Compound 11, Methyl 3-({4-[(6-methoxyquinolin-8-yl)amino]pentyl}carbamoyl)but-3-enoate] | 5.4 ± 3.3 | 18.1 ± 1.1 | 2.5 ± 0.07 | 4 ± 0.5 | 4 ± 1 | 11.1 ± 0.6 | 4.3 ± 2.2 | 28.1 ± 7.1 | 11 ± 0.2 |  |  |  |  |  |  |  | 
C=C(CC(=O)OC)C(=O)NCCCCNc1ccnc2cc(Cl)ccc12 [Compound 12, Methyl 3-({4-[(7-chloroquinolin-4-yl)amino]butyl}carbamoyl)but-3-enoate] | 1.3 ± 0.4 | 3.1 ± 0.1 | 2 ± 0.05 | 2 ± 0.9 | 0.8 ± 0.3 | 1.9 | 1.1 ± 0.1 | 8.1 ± 0.4 | 1.9 ± 0.1 |  |  |  |  |  |  |  | 
C=C(CC(=O)OC)C(=O)NCCCCNc1cc(C(F)(F)F)nc2c(C(F)(F)F)cccc12 [Compound 13, Methyl 3-[(4-{[2,8-bis(trifluoromethyl)quinolin-4-yl]amino}butyl)carbamoyl]but-3-enoate] | 32.2 ± 2.7 | 36.7 ± 10 | 2 ± 0.8 | 3.5 ± 1.3 | 1.4 ± 0.1 | 10.3 ± 1.5 | 10.8 ± 2.5 | 46.9 ± 0.7 | 12.2 ± 0.1 |  |  |  |  |  |  |  | 
COc1ccc2[nH]c(CCNC(=O)C=C(C)C(=O)NCCc3c[nH]c4ccc(OC)cc34)cc2c1 [Compound 14, N′-[2-(5-methoxy-1H-indol-2-yl)ethyl]-N-[2-(5-methoxy-1H-indol-3-yl)ethyl]-2-methylbut-2-enediamide] |  |  | 13 ± 0.2 | 23 ± 1 | 11 ± 0.3 |  |  |  |  |  |  |  |  |  |  |  | 
CC(=O)O[C@@]12CO[C@@H]1C[C@H](O)[C@@]1(C)C(=O)[C@H](O)C3=C(C)[C@@H](OC(=O)[C@H](O)[C@@H](NC(=O)OC(C)(C)C)c4ccccc4)C[C@@](O)([C@@H](OC(=O)c4ccccc4)[C@H]21)C3(C)C [DTX, docetaxel, reference compound] |  |  |  |  |  |  |  |  |  | 0.0045 ± 0.002 | 0.002 ± 0.0012 | 0.0045 ± 0.0044 | 0.0058 ± 0.0038 | 0.0104 ± 0.0024 | 0.0035 ± 0.0012 | 0.0096 ± 0.0033 | 0.0014 ± 0.0009
OC(c1cc(C(F)(F)F)nc2c(C(F)(F)F)cccc12)C1CCCCN1 (stereo not shown) [MQ, mefloquine hydrochloride, reference compound] | 2 ± 0.1 | 3.2 ± 0.2 | 2 ± 0.1 | 1.5 ± 0.1 | 1.3 ± 0.2 | 5.9 ± 3.2 | 0.1 ± 0.1 | 9.4 ± 0.3 | 12.6 ± 0.1 |  |  |  |  |  |  |  | 
COc1cc(NC(C)CCCN)c2ncccc2c1 (stereo not shown) [PQ, primaquine diphosphate, reference compound] | 9 ± 3.2 | 14 ± 1 | 17 ± 1 | 17 ± 3 | 7 ± 1.5 | 7 ± 0.5 | 9.9 ± 0.4 | 43.3 ± 0.1 | 10.2 ± 0.5 |  |  |  |  |  |  |  | 
CN[C@@H]1C[C@H]2O[C@@](C)([C@@H]1OC)n1c3ccccc3c3c4c(c5c6ccccc6n2c5c31)C(=O)NC4 [STS, staurosporine, reference compound] |  |  |  |  |  |  |  |  |  | 0.0323 ± 0.0032 | 0.0161 ± 0.0105 | 0.023 ± 0.0114 | 0.048 ± 0.0023 | 0.0312 ± 0.0123 | 0.0634 ± 0.0223 | 0.0337 ± 0.0036 | 0.0261 ± 0.0139

Further compounds by falling GI50 (HCT 116; HCT-116, 72 h), results first:

GI50 (Capan-1; CAPAN-1, 72 h) [µM] | GI50 (DND-41; DND41, 72 h) [µM] | GI50 (HCT 116; HCT-116, 72 h) [µM] | GI50 (H460; NCI-H460, 72 h) [µM] | GI50 (MCF-7) [µM] | GI50 (HL-60; HL-60, 72 h) [µM] | GI50 (LN-229; LN-229, 72 h) [µM] | GI50 (K-562; K562, 72 h) [µM] | GI50 (Z-138; Z-138, 72 h) [µM] | SMILES | GI50 (Capan-1; CAPAN-1) [µM] | GI50 (DND-41; DND41) [µM] | GI50 (HCT 116; HCT-116) [µM] | GI50 (H460; NCI-H460) [µM] | GI50 (HL-60; HL-60) [µM] | GI50 (LN-229; LN-229) [µM] | GI50 (K-562; K562) [µM] | GI50 (Z-138; Z-138) [µM]
6.3 ± 2.3 | 25.5 ± 9.4 | 12 ± 2 | 8 ± 2 | 10 ± 2.5 | 10.1 ± 0.1 | 6.2 ± 0.4 | 31 ± 3.9 | 6.1 ± 0.3 | C=C(CC(=O)OC)C(=O)Nc1cc(OC)cc2cccnc12 [Compound 5, Methyl 3-[(6-methoxyquinolin-8-yl)carbamoyl]but-3-enoate] |  |  |  |  |  |  |  | 
8.9 ± 0.1 | 26.3 ± 6.6 | 12 ± 2 | 18 ± 1 | 3 ± 1 | 13.1 ± 1 | 10.2 ± 1 | 49.9 ± 2.2 | 10.9 | C=C(CC(=O)OC)C(=O)Nc1cccnc1 [Compound 6, Methyl 3-[(pyridin-3-yl)carbamoyl]but-3-enoate] |  |  |  |  |  |  |  | 
6.8 ± 1.7 | 21 ± 2.2 | 7 ± 2 | 16 ± 2 | 3 ± 1.1 | 10.6 ± 0.7 | 8.1 ± 0.3 | 43.4 | 9 ± 0.2 | C=C(CC(=O)OC)C(=O)Nc1cncc(F)c1 [Compound 7, Methyl 3-[(5-fluoropyridin-3-yl)carbamoyl]but-3-enoate] |  |  |  |  |  |  |  | 
1.9 ± 0.3 | 21.2 ± 4 | 3 ± 1 | 9 ± 2 | 2 ± 0.4 | 3.7 ± 0.1 | 4.4 ± 0.1 | 13.9 ± 0.6 | 5.4 ± 0.1 | C=C(CC(=O)OC)C(=O)Nc1cccc(C(F)(F)F)c1 [Compound 3, Methyl 3-{[3-(trifluoromethyl)phenyl]carbamoyl}but-3-enoate] |  |  |  |  |  |  |  | 
5.3 ± 0.5 | 16.1 ± 0.4 | 3 ± 1 | 11 ± 3 | 1 ± 0.3 | 8 ± 0.8 | 7.7 ± 0.2 | 31.3 ± 3 | 8.2 ± 0.4 | C=C(CC(=O)OC)C(=O)Nc1ccc(C(F)(F)F)cc1 [Compound 4, Methyl 3-{[4-(trifluoromethyl)phenyl]carbamoyl}but-3-enoate] |  |  |  |  |  |  |  | 
2.3 ± 0.3 | 7.9 ± 4.4 | 2.4 ± 0.4 | 3 ± 1 | 0.7 ± 0.2 | 2.6 ± 0.2 | 2.4 ± 0.8 | 8.6 ± 0.3 | 6.9 ± 1.3 | CC(=CC(=O)NCCCCNc1cc(C(F)(F)F)nc2c(C(F)(F)F)cccc12)C(=O)NCCCCNc1cc(C(F)(F)F)nc2c(C(F)(F)F)cccc12 [Compound 15, N,N′-bis(4-{[2,8-bis(trifluoromethyl)quinolin-4-yl]amino}butyl)-2-methylbut-2-enediamide] |  |  |  |  |  |  |  | 
